In brackets after ≈: the same amount, converted by molar mass.
Assays:
[1] = target: Glutamate NMDA receptor; GRIN1/GRIN2B (Homo sapiens, UniProt Q05586+Q13224); assay: Displacement of [3H]ifenprodil from GluN1a/GluN2B (unknown origin) expressed in mouse L(tk-) cell membranes after 120 mins by solid scintillation counting method
Summary of the method: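 Membranes (about 20 μg protein) from mouse L(tk-) cells stably carrying GluN1a/GluN2B, induced with 4 μM dexamethasone and 4 μM ketamine for 24 h. Incubated with 5 nM [3H]ifenprodil in 5 mM TRIS/1 mM EDTA pH 7.5 at 37 °C, 120 min. Non-specific binding defined with 10 μM ifenprodil.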

[2] = target: Sigma non-opioid intracellular receptor 1 (Cavia porcellus, UniProt Q60492); assay: Displacement of [3H]-(+)-pentazocine from sigma1 receptor in guinea pig brain cortex membranes incubated for 120 mins by solid scintillation counting method; format: cell membranes
Summary of the method: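 Guinea pig brain cortex membranes (about 100 µg protein) with 2 nM [3H]-(+)-pentazocine in 50 mM TRIS pH 7.4 at 37 °C. Non-specific binding defined with 10 µM unlabeled (+)-pentazocine. Six concentrations, 10^-5 to 10^-10 M, in duplicate. 120 min with shaking, filtration, solid scintillator counting.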

[3] = target: T1, Sigma intracellular receptor 2 (Rattus norvegicus, UniProt Q5U3Y7); assay: Displacement of [3H]-di-o-tolylguanidine from sigma2 receptor in rat liver membranes in the presence of sigma1 receptor ligand (+)-pentazocine incubated for 120 mins by scintillation counting method; format: cell membranes
T1 sequence (Q5U3Y7 whole entry): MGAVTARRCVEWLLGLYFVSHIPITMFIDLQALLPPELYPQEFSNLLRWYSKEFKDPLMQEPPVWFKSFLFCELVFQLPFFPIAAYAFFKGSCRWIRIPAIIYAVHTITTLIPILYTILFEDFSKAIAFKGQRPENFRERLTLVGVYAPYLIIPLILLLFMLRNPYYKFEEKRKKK
Summary of the method: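 Rat liver membranes (about 100 µg protein) with 3 nM [3H]di-o-tolylguanidine in 50 mM TRIS pH 8.0 containing 500 nM (+)-pentazocine, at rt. Non-specific binding defined with 10 µM unlabeled DTG. Concentrations 10^-5 to 10^-10 M, in duplicate. 120 min, filtration, scintillation counting. Three independent experiments, mean ± SEM.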

[4] = Selectivity ratio of Ki for sigma1 receptor in guinea pig brain membranes to Ki for sigma2 receptor in rat liver membranes; format: cell membranes
[5] = Selectivity ratio of Ki for sigma2 receptor in rat liver membranes to Ki for GluN1a/GluN2B (unknown origin) expressed in mouse L(tk-) cell membranes; format: cell-based
[6] = Antioxidant activity assessed as ABTS radical scavenging activity incubated for 40 mins; format: functional
Summary of the method: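 Test compound at 0.05, 0.1, 0.2 and 0.4 mg/mL (200 µL) added to 1.8 mL ethanolic ABTS 7mM. Incubated 40 min at room temperature, absorbance read at 735 nm against ABTS solution. Percent inhibition computed from absorbances and used to derive IC50. Triplicate, mean ± SEM; ascorbic acid as reference.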

[7] = Antioxidant activity assessed as H2O2 radical scavenging activity; format: functional
Summary of the method: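 Compounds at 0.05, 0.1, 0.2 and 0.4 mg/mL in phosphate buffer pH 7.4. 0.353 mL of 4 mM H2O2 in phosphate buffer added to 2.0 mL of each solution, absorbance read at 239 nm. Percent inhibition calculated from absorbances relative to control. Triplicate, mean ± SEM.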

[8] = Cytotoxicity against human SH-SY5Y cells assessed as cell viability at 10 uM incubated for 48 hrs by MTT assay (reference value: 100 +/- 12.00%); format: cell-based; conditions: read-out: Activity
Summary of the method: (§1)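 Cells kept in DMEM Glutamax with 10% FBS and antibiotic/antimycotic at 37 °C, 5% CO2. Plated at 2x10^3 cells/well 24 h before dosing. Compounds taken from DMSO and diluted in medium, final DMSO ≤1.0%. Exposure 48 h, then MTT added for 4 h at 37 °C. Read as A595 minus A655. Triplicates, at least three independent experiments, mean ± SEM.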

[9] = Cytotoxicity against human SH-SY5Y cells assessed as cell viability at 25 uM incubated for 48 hrs by MTT assay (reference value: 100 +/- 12.00%); format: cell-based; conditions: read-out: Activity; summary of the method: as §1
[10] = Cytotoxicity against human SH-SY5Y cells assessed as cell viability at 50 uM incubated for 48 hrs by MTT assay (reference value: 100 +/- 12.00%); format: cell-based; conditions: read-out: Activity; summary of the method: as §1
[11] = Cytotoxicity against human SH-SY5Y cells assessed as cell viability at 100 uM incubated for 48 hrs by MTT assay (reference value: 100 +/- 12.00%); format: cell-based; conditions: read-out: Activity; summary of the method: as §1
[12] = Cytotoxicity against human Hep3B cells assessed as cell viability at 10 uM incubated for 48 hrs by MTT assay relative to control; format: cell-based, Hep 3B2; conditions: read-out: Activity; summary of the method: as §1
[13] = Cytotoxicity against human Hep3B cells assessed as cell viability at 25 uM incubated for 48 hrs by MTT assay relative to control; format: cell-based, Hep 3B2; conditions: read-out: Activity; summary of the method: as §1
[14] = Cytotoxicity against human Hep3B cells assessed as cell viability at 50 uM incubated for 48 hrs by MTT assay relative to control; format: cell-based, Hep 3B2; conditions: read-out: Activity; summary of the method: as §1
[15] = Cytotoxicity against human Hep3B cells assessed as cell viability at 100 uM incubated for 48 hrs by MTT assay relative to control; format: cell-based, Hep 3B2; conditions: read-out: Activity; summary of the method: as §1
[16] = Cytotoxicity against human HeLa cells assessed as cell viability at 10 uM incubated for 48 hrs by MTT assay relative to control; format: cell-based; conditions: read-out: Activity; summary of the method: as §1
[17] = Cytotoxicity against human HeLa cells assessed as cell viability at 25 uM incubated for 48 hrs by MTT assay relative to control; format: cell-based; conditions: read-out: Activity; summary of the method: as §1
[18] = Cytotoxicity against human HeLa cells assessed as cell viability at 50 uM incubated for 48 hrs by MTT assay relative to control; format: cell-based; conditions: read-out: Activity; summary of the method: as §1
[19] = Cytotoxicity against human HeLa cells assessed as cell viability at 100 uM incubated for 48 hrs by MTT assay relative to control; format: cell-based; conditions: read-out: Activity; summary of the method: as §1
[20] = Cytotoxicity against human SH-SY5Y cells assessed as decrease in cell viability incubated for 48 hrs by MTT assay; format: cell-based; conditions: read-out: LD50
Summary of the method: (§2)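 Cells kept in DMEM Glutamax with 10% FBS and antibiotic/antimycotic at 37 °C, 5% CO2. Seeded 24 h before dosing (SH-SY5Y at 2x10^3 cells/well). Compounds in DMSO serially diluted in medium, final DMSO 1.0%, exposure 48 h. MTT added for 4 h at 37 °C, read A595 minus A655. LD50 from linear regression of dose-log response curves; triplicates, three experiments, mean ± SEM.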

[21] = Cytotoxicity against human Hep3B cells assessed as decrease in cell viability incubated for 48 hrs by MTT assay; format: cell-based, Hep 3B2; conditions: read-out: LD50; summary of the method: as §2
[22] = Cytotoxicity against human HeLa cells assessed as decrease in cell viability incubated for 48 hrs by MTT assay; format: cell-based; conditions: read-out: LD50; summary of the method: as §2
[23] = tested on: SH-SY5Y; assay: Neuroprotective activity against H2O2-induced toxicity in human SH-SY5Y cells assessed as cell viability at 25 uM pretreated for 48 hrs followed by H2O2 challenge and measured after 4 hrs by MTT assay (reference value: 18 +/- 2.64%); format: functional; conditions: read-out: Activity

Chain of Sigma non-opioid intracellular receptor 1 (Q60492 whole entry): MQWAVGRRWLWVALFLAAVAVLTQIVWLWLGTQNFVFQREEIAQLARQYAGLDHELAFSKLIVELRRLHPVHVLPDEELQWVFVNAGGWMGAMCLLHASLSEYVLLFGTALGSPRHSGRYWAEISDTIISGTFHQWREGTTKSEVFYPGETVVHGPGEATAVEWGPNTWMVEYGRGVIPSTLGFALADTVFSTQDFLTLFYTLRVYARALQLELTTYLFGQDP
Chain of Glutamate NMDA receptor; GRIN1/GRIN2B (Q13224 whole entry, other chains not shown): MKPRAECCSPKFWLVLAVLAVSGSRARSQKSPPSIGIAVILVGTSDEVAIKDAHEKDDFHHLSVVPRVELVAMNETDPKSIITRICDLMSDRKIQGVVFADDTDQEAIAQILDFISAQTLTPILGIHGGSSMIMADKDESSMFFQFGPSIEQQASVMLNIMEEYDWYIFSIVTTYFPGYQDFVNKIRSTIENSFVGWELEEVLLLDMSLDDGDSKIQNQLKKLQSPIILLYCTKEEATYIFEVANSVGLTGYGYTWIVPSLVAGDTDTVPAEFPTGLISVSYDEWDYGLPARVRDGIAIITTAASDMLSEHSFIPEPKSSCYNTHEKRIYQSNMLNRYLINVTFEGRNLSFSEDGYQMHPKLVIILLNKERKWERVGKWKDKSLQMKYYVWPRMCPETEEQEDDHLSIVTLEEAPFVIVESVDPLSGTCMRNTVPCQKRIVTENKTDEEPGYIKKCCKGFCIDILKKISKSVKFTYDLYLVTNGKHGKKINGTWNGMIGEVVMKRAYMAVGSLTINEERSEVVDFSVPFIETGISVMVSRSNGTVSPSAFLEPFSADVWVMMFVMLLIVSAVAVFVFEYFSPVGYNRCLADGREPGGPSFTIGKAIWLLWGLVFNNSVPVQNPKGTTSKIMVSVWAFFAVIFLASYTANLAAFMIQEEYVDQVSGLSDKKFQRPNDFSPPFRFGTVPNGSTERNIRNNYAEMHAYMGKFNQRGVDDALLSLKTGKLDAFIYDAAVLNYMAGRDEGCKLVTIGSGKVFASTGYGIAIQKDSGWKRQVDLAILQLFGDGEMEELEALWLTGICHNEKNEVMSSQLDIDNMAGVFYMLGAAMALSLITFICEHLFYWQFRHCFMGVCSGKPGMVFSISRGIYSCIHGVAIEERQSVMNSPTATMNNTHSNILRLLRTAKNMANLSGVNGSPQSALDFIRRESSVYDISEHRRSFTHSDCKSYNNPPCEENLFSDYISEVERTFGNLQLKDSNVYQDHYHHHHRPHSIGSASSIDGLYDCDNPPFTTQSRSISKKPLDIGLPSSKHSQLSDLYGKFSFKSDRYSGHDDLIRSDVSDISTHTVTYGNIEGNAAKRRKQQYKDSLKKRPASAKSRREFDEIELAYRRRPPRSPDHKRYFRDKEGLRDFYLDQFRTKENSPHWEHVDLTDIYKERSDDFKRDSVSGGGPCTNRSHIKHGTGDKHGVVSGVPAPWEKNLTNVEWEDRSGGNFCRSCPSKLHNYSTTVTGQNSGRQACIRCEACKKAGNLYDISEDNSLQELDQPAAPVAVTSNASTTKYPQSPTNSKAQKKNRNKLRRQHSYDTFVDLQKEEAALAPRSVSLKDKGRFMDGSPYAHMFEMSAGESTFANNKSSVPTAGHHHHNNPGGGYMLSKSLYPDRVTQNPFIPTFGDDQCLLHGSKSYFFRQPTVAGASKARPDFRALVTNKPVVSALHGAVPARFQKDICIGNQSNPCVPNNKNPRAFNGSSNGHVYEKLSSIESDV

Row | Compound | Ki [1] | Ki [2] | Ki [3] | Ratio Ki [4] | Ratio Ki [5] | IC50 [6] | IC50 [7] | viability at 48 h, 10 µM [8] | viability at 48 h, 25 µM [9] | viability at 48 h, 50 µM [10] | viability at 48 h, 100 µM [11] | viability at 48 h, 10 µM [12] | viability at 48 h, 25 µM [13] | viability at 48 h, 50 µM [14] | viability at 48 h, 100 µM [15] | viability at 48 h, 10 µM [16] | viability at 48 h, 25 µM [17] | viability at 48 h, 50 µM [18] | viability at 48 h, 100 µM [19] | CC50 at 48 h [20] | other results
1 | COc1cc2c(cc1OC)CN(CCCCN1C(=O)CCc3ccccc31)CC2 | 0.012 µM | 0.116 µM | 0.045 µM | 2.6 | 3.7 | 12.35 µg/mL (≈ 31.3 µM) | 15.37 µg/mL (≈ 39 µM) | 71% | 77 to 84% | 68% | 37% | 75% | 70% | 62% | 30% | 80% | 79% | 71% | 42% | 36 µM | CC50 at 48 h [21]: 67 µM; CC50 at 48 h [22]: 83 µM; viability at 25 µM [23]: 73%
2 | Cc1ccc(CN(C)CCCCN2C(=O)CCc3ccccc32)c(C)c1 | 0.005 µM | 0.06 µM | 0.032 µM | 1.9 | 6.4 | 26.24 µg/mL (≈ 74.9 µM) | 29.16 µg/mL (≈ 83.2 µM) | 92% | 79 to 95% | 90% | 78% | 77% | 81% | 52% | 223% | 79% | 59% | 57% | 47% | 231 µM | CC50 at 48 h [21]: 60 µM; CC50 at 48 h [22]: 76 µM; viability at 25 µM [23]: 98%
3 | O=c1oc(-c2ccccc2)nn1CCCCN1CCC2(CC1)OCc1ccccc12 | 0.0082 µM | 0.019 µM | 0.016 µM | 1.2 | 2 | 17.96 µg/mL (≈ 44.3 µM) | 21.19 µg/mL (≈ 52.3 µM) | 120% | 96 to 104% | 50% | 1% | 87% | 90% | 42% | 4% | 99% | 80% | 60% | 5% | 53 µM | CC50 at 48 h [21]: 51 µM; CC50 at 48 h [22]: 55 µM; viability at 25 µM [23]: 101%
4 | O=C1CCc2ccccc2N1CCCCN1CCN(c2ccc(F)cc2)CC1 | 0.0081 µM | 0.016 µM | 0.021 µM | 0.76 | 2.6 | 21.34 µg/mL (≈ 55.9 µM) | 24.04 µg/mL (≈ 63 µM) | 127% | 84 to 121% | 116% | 60% | 99% | 83% | 54% | 41% | 88% | 78% | 70% | 70% | 63 µM | CC50 at 48 h [21]: 77 µM; CC50 at 48 h [22]: 128 µM; viability at 25 µM [23]: 86%
5 | O=c1oc(-c2ccccc2)nn1CCCCN1CCN(C2CCCCC2)CC1 | 0.023 µM | 0.035 µM | 0.093 µM | 0.37 | 4 | 69.25 µg/mL (≈ 180 µM) | 73.07 µg/mL (≈ 190 µM) | 81% | 78 to 105% | 75% | 105% | 72% | 76% | 72% | 143% | 62% | 48% | 46% | 57% | 81 µM | CC50 at 48 h [21]: 71 µM; CC50 at 48 h [22]: 76 µM; viability at 25 µM [23]: 114%

From ChEMBL document CHEMBL4304784, “Discovery of new potent dual sigma receptor/GluN2b ligands with antioxidant property as neuroprotective agents” (Eur J Med Chem, 2019)
